Measured values reported in the RNAGym collection of RNA variant scans (doi:10.1126/science.aae0568).
This sample holds only a part of the variants without activity.

B1: tRNA (parent)
chain: GUUCCGUUGGCGUAAUGGUAACGCGUCUCCCUCCUAAGGAGAAGACUGCGGGUUCGAGUCCCGUACGGAACG

Variants of: B1
Experiment: yeast fitness relative to wild type (ratio to wild type); higher = fitter; tRNA-Arg(CCU), competitive growth, 37 C, YPD
Outline: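 Variants of the tRNA-Arg(CCU) gene were chemically synthesised with a 3% per-site mutation rate across 69 sites and placed at the native genomic locus in Saccharomyces cerevisiae. Six parallel replicates of the pooled strains were competed in YPD at 37°C for 24 hours, and gene amplicons from the start and end populations were read by 100-nucleotide paired-end sequencing. Darwinian fitness relative to wild type was derived from changes in genotype frequencies. Genotypes required ≥ 100 starting reads, and estimates < 0.5 were set to 0.5.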

Question: Which yeast fitness does the source give for G25C C29G U32G A43U G50A here?
Answer: ≤ 0.5

Question: With G25C A45C A70C as the variant, how does the yeast fitness read?
Answer: 0.677

Question: For G25A C33A A40G A70C, which yeast fitness is on record?
Answer: ≤ 0.5

Question: With C24U C29U G51U as the variant, how does the yeast fitness read?
Answer: ≤ 0.5

Question: For C24U C60A G63A, which yeast fitness is on record?
Answer: ≤ 0.5

Question: For C24U C30A G50A, which yeast fitness is on record?
Answer: 0.587

Question: For G25A A37U U47G G56C, which yeast fitness is on record?
Answer: 0.601

Question: For C24U C27U U53G C60A A70G, which yeast fitness is on record?
Answer: ≤ 0.5

Question: Which yeast fitness does the source give for G25A C46G A65U here?
Answer: 0.788

Question: For C24U C27G G38C A57U C60A C62G, which yeast fitness is on record?
Answer: ≤ 0.5

Question: Which yeast fitness does the source give for G25A C33G A57G G58A U59C A65U here?
Answer: ≤ 0.5

Question: For G25A U32A U53A, which yeast fitness is on record?
Answer: ≤ 0.5

Question: For C24U C31A C33A C34U C46A A69C, which yeast fitness is on record?
Answer: 0.546

Question: Which yeast fitness does the source give for C24U C27U here?
Answer: 0.972

Question: Which yeast fitness does the source give for G25A C30A G67U here?
Answer: 0.776

Question: For C24U U28C, which yeast fitness is on record?
Answer: 0.988

Question: With G25A G68A as the variant, how does the yeast fitness read?
Answer: 1.02

Question: Which yeast fitness does the source give for C24U U26A U28G G52A here?
Answer: ≤ 0.5

Question: Which yeast fitness does the source give for G25A C31U here?
Answer: 0.923

Question: For G25A C31A, which yeast fitness is on record?
Answer: 0.671

Question: With G25A C31G as the variant, how does the yeast fitness read?
Answer: 0.906

Question: For C24U G25C C30G G50C G56A C66U, which yeast fitness is on record?
Answer: ≤ 0.5

Question: With C24U U35C as the variant, how does the yeast fitness read?
Answer: 0.778

Question: For G25A A42U A65C G67U, which yeast fitness is on record?
Answer: ≤ 0.5

Question: With C24U G44A C66A as the variant, how does the yeast fitness read?
Answer: 0.563

Question: Which yeast fitness does the source give for G25A G41A C49U A69U here?
Answer: 0.574

Question: With G25C C34G G51A as the variant, how does the yeast fitness read?
Answer: ≤ 0.5

Question: With G25A A45U as the variant, how does the yeast fitness read?
Answer: 0.803

Question: For G25C C29U C30U U35C A40C, which yeast fitness is on record?
Answer: ≤ 0.5

Question: For C24U G25C C46A, which yeast fitness is on record?
Answer: 1.02

Question: Which yeast fitness does the source give for G25C C31A A69C here?
Answer: 0.585

Question: Which yeast fitness does the source give for G25A C27U here?
Answer: 0.901

Question: With G25C A40G C61G G63A A69U as the variant, how does the yeast fitness read?
Answer: ≤ 0.5

Question: Which yeast fitness does the source give for G25C A57G here?
Answer: 0.892

Question: With C24U U28C A37G C62U as the variant, how does the yeast fitness read?
Answer: ≤ 0.5

Question: With G25A C29A A42G as the variant, how does the yeast fitness read?
Answer: ≤ 0.5

Question: With C24U U32C G39C as the variant, how does the yeast fitness read?
Answer: 0.517

Question: Which yeast fitness does the source give for G25A C27U C34G here?
Answer: 0.748

Question: For C24U C55A G56A, which yeast fitness is on record?
Answer: 0.555

Question: Which yeast fitness does the source give for G25A U32A U54G G56A here?
Answer: ≤ 0.5

Question: For C24U G51A G58A G67A, which yeast fitness is on record?
Answer: ≤ 0.5

Question: Which yeast fitness does the source give for C24U C31G U32A A43C here?
Answer: ≤ 0.5

Question: With C24U C34U G48C as the variant, how does the yeast fitness read?
Answer: ≤ 0.5

Question: Which yeast fitness does the source give for G25A U26C here?
Answer: 0.947

Question: Which yeast fitness does the source give for G25A U26G here?
Answer: 0.805

Question: Which yeast fitness does the source give for C24U C60A C66G here?
Answer: 0.606

Question: For C24U G50A A65U, which yeast fitness is on record?
Answer: 0.569

Question: Which yeast fitness does the source give for G25C C33U C49A U53A here?
Answer: ≤ 0.5

Question: Which yeast fitness does the source give for C24U C31G A37G here?
Answer: 0.529

Question: Which yeast fitness does the source give for G25A C30G U59C C66A here?
Answer: ≤ 0.5

Question: With G25A A36U as the variant, how does the yeast fitness read?
Answer: 0.564

Question: For G25C C29U C34G, which yeast fitness is on record?
Answer: ≤ 0.5

Question: For G25A C34G C46U U54A, which yeast fitness is on record?
Answer: ≤ 0.5

Question: Which yeast fitness does the source give for G25C C29U A65C A70U here?
Answer: ≤ 0.5

Question: With G25C C34G A57G as the variant, how does the yeast fitness read?
Answer: ≤ 0.5

Question: For C24U C33U C34A, which yeast fitness is on record?
Answer: 0.555

Question: For G25C C31G C62U, which yeast fitness is on record?
Answer: 0.737

Question: For G25A A43C C60A, which yeast fitness is on record?
Answer: 0.544

Question: With G25A A37C C61U as the variant, how does the yeast fitness read?
Answer: 0.572

Question: For G25C C29G A43G C49G, which yeast fitness is on record?
Answer: 0.647

Question: Which yeast fitness does the source give for G25A A45G G52A U54A here?
Answer: ≤ 0.5

Question: For C24U G41A G68A, which yeast fitness is on record?
Answer: ≤ 0.5

Question: With C24U C66A as the variant, how does the yeast fitness read?
Answer: 0.618

Question: For G25A C31U G38C G48A, which yeast fitness is on record?
Answer: 0.651

Question: With G25A G48C C62A as the variant, how does the yeast fitness read?
Answer: 0.611

Question: Which yeast fitness does the source give for G25A U32A C46U A57U here?
Answer: 0.609

Question: With C24U G44A as the variant, how does the yeast fitness read?
Answer: 0.912

Question: With G25A G38C G48A C60U as the variant, how does the yeast fitness read?
Answer: ≤ 0.5

Question: For G25A C46A, which yeast fitness is on record?
Answer: 0.876

Question: With G25A C29U C66U as the variant, how does the yeast fitness read?
Answer: 0.747

Question: With G25A A43C G63C G67A as the variant, how does the yeast fitness read?
Answer: ≤ 0.5

Question: Which yeast fitness does the source give for G25A C29G U54G C61G here?
Answer: ≤ 0.5

Question: With C24U C55U U59A as the variant, how does the yeast fitness read?
Answer: 0.535

Question: With C24U C31G U54C C62G as the variant, how does the yeast fitness read?
Answer: ≤ 0.5

Question: Which yeast fitness does the source give for C24U C61G G63C here?
Answer: 0.537

Question: With C24U C27U A40G as the variant, how does the yeast fitness read?
Answer: 0.563

Question: For G25A A37U A40C, which yeast fitness is on record?
Answer: 0.68

Question: For C24U C27U G39C, which yeast fitness is on record?
Answer: ≤ 0.5

Question: For G25A C60A A69G, which yeast fitness is on record?
Answer: ≤ 0.5

Question: For C24U C34A G48C, which yeast fitness is on record?
Answer: 0.693

Question: With C24U U26C A40C as the variant, how does the yeast fitness read?
Answer: 0.572

Question: Which yeast fitness does the source give for G25C A45G G50A C62G here?
Answer: ≤ 0.5

Question: Which yeast fitness does the source give for G25C C46A G58A G63U here?
Answer: 0.604

Question: With C24U G41C A42C as the variant, how does the yeast fitness read?
Answer: 0.553
